NPY-Y2 PAM-ag: NPY-Y2 potentiators or agonists, primary screen, cell-based; Neuropeptide Y receptor type 2 (Homo sapiens), P49146; cells expressing NPY-Y2, potentiator/agonist read-out; activation, % at 3.6 µM; hit rate 0.45% among 220,000; AID 1359, 2008; in the data active = activation above about 27%;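 also: cells stimulated with NPY near EC25 plus isoproterenol at EC100; 0% = vehicle plus submaximal agonist and 100% = vehicle plus saturating agonist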
NPY-Y1 PAM-ag: NPY-Y1 receptor potentiators or agonists, primary screen, cell-based. Neuropeptide Y receptor type 1 (Homo sapiens), P25929. NPY-Y1 expressing cells, potentiator/agonist activation. activation, % at 3.6 µM. hit rate 0.37% among 220,000. AID 1304, 2008; in the data active = activation above about 33%, passing the limit was not always enough;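 also: cells stimulated with NPY at EC10 then isoproterenol at EC100; 0% = low agonist plus stimulus and 100% = saturating agonist plus stimulus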
Target sequence (P25929 whole entry, looked up): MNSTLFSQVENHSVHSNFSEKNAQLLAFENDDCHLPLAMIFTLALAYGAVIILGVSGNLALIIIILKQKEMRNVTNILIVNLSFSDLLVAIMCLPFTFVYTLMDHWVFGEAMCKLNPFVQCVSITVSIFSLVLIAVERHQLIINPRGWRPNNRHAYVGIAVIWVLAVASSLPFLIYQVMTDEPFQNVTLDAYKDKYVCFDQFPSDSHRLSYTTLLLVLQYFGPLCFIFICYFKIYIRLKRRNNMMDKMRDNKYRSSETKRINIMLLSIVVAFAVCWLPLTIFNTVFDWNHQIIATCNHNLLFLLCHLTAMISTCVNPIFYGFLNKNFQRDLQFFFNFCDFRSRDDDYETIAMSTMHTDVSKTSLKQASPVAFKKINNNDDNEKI
NPY Y1 blocker: NPY-Y1 receptor antagonists, primary screen, cell-based. Neuropeptide Y receptor type 1 (Homo sapiens), P25929. HEK293-CNG Y1 cells, membrane potential fluorescence; NPY at EC95, then isoproterenol. inhibition, % at 3.6 µM. hit rate 1% among 200,000. AID 1040, 2008;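 active = inhibition above the campaign mean inhibition of all tested compounds plus 3 SD, cut at about 20% in these data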;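 also: 0% = DMSO wells given NPY plus isoproterenol and 100% = isoproterenol alone without NPY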
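Test system – HEK293 Y1/CNG channel cell line · Also added – NPY agonist 25 nM, then isoproterenol 1 µM plus Ro 20-1724 25 µM · Compound dosing – one concentration, 3.6 µM, in 0.4% DMSO · Schedule – compound incubation 1 h at room temperature, readout 45 min post-stimulation · Technique – fluorescence, membrane potential probe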
NPY Y2 blocker: NPY-Y2 receptor antagonists, primary screen, cell-based | Neuropeptide Y receptor type 2 (Homo sapiens), P49146 | NPY-Y2 expressing cells, antagonist mode | hit rate 0.99% among 140,000 | inhibition, % at 2.7 µM; in the data active = inhibition above about 17%;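 also: 0% = vehicle with agonist challenge and 100% = reference antagonist with challenge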
b-catenin transl: modulators of beta-catenin nuclear translocation, primary screen, imaging, HeLa cells, immunofluorescence, high-content. nuclear translocation activity, % at 5 µM. hit rate 0.3% among 190,000. AID 1665, 2009;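 active = nuclear translocation activity above 50% at 5 µM, with a well cell count of 50 or more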;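 also: per-cell ratio of nuclear to cytoplasmic median beta-catenin stain intensity; plate controls were DMSO negative control for no effect and GSK-3 inhibitor IX positive control for full effect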
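Read-out: Nuclear/cytoplasmic beta-catenin signal ratio, % activation | Assay system: Human HeLa cell line | Times: 24 h compound exposure at 37°C, 5% CO2 | Signal: Fluorescence imaging of beta-catenin antibody stain plus DAPI | Dosing: 5 µM primary, 0.02–20 µM confirmation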
MT stabilizer: microtubule stabilizers in HeLa cells, primary screen, imaging, high-content imaging. AID 2205, 2009. % tubulin-high responders, % at 10 µM. HeLa tubulin immunostaining HCS, 24 h; share of cells brighter than vehicle mean+2SD. hit rate 0.83% among 200,000;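 active = plate Z-score above 3 for both tubulin-high and condensed-nucleus cell shares, with cell loss under 80%, at 10 µM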;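 also: anti alpha tubulin signal scored within the nucleus-defined area of each cell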
Starred values were filed as active, the others as inactive; ? = inconclusive; . = no result given. A selection: hits, their analogues and other compounds. The true share with any hit is near 2.6%.

SMILES | NPY-Y2 PAM-ag | NPY-Y1 PAM-ag | NPY Y1 blocker | NPY Y2 blocker | b-catenin transl | MT stabilizer
CCOc1ccccc1NC(=O)CC1Nc2ccccc2NC1=O (centres undefined) | -1 | 2 | 0 | 1 | 1 | 3
Cc1ccc(/C=C(\CCC(=O)O)c2nc3ccccc3s2)cc1[N+](=O)[O-] | -26 | -22 | 18 | 15 | -1 | 5
N#CCc1ccc(NC(=O)Nc2cccc(Cl)c2)cc1 | 20 | 37* | -18 | -3 | 2 | 3
NNC(=O)c1sccc1OCc1ccc(F)cc1 | -23 | -10 | 7 | . | 8 | 2
COc1ccc(Nc2nc3ccc(C)cc3cc2C#N)c(OC)c1 | -15 | -14 | 3 | 7 | -2 | 7
O=C(Nc1cc(Cl)cc(Cl)c1)C(c1ccccc1)N1CCCCC1 (centres undefined) | -3 | -32 | 30* | 20* | 1 | 3
CCN(c1ccc(NC(=O)c2ccc(Cl)nc2)cc1)C(C)C | -14 | -2 | -3 | . | 27 | 23*
O=C(NCc1cccc(C(F)(F)F)c1)C1CC(c2c(Cl)cccc2Cl)=NO1 (centres undefined) | -41 | -16 | 7 | 8 | 44 | 37*
COc1cc(C2Sc3ccccc3NC3=C2C(=O)OC3)cc(OC)c1OC (centres undefined) | 6 | 6 | -1 | 3 | 1 | 40*
O=C(Cc1cccs1)N(Cc1ccco1)C1(C(=O)NC2CCCC2)CCCCC1 | -5 | -3 | 61* | 26* | -1 | 5
CCOC(=O)c1ccc(N2CCOCC2)c(NC(=O)c2c(-c3ccccc3)noc2C)c1 | -23 | -25 | . | . | 125* | .
O=Cc1ccc(OCC(=O)NC(=O)NC2CCCCC2)cc1 | -9 | -5 | -2 | -2 | -5 | 2
CC(C)S(=O)(=O)C/C(N)=N/OC(=O)c1cc(Cl)cc(Cl)c1 | -3 | -12 | . | . | 0 | .
Cc1ccc2nc(C3CCCN(C(=S)Nc4cccc(C)c4C)C3)[nH]c2c1 (centres undefined) | -8 | -10 | -2 | -1 | 0 | 29*
O=C(Nc1ccc(F)cc1F)c1ccco1 | 5 | -3 | 2 | 3 | -4 | 3
Cc1cccc(N/N=C(\C=N\N)C(=O)c2ccc(Br)cc2)c1 | 1 | -2 | 3 | . | 3 | 4
O=C1CC(c2cccc(Cl)c2)C(n2cncn2)C(=O)C1C1NCCc2ccccc21 (centres undefined) | -1 | -3 | 1 | 0 | -2 | 1
CN(C(=O)c1ccc2c(c1)OCO2)C1(C(=O)NC2CCCCC2)CCCCC1 | 5 | 12 | 17 | 14 | 6 | 3
CC1OC(Nc2cccc3ccccc23)C(O)C(O)C1O (centres undefined) | 7 | -11 | 0 | 2 | -1 | 5
CCCCn1c(SCC(=O)NNC(=O)c2ccco2)nnc1-c1ccco1 | 10 | 11 | -7 | . | 0 | 3
COc1cc(O)c(C(CC(=O)N2CCOCC2)c2cc(OC)c(OC)c(OC)c2)c(OC)c1 (centres undefined) | . | . | . | . | 0 | .
O=C(C1c2ccccc2Oc2ccccc21)N1CCN(c2ccc(Cl)cc2)CC1 | -22 | -15 | 11 | 10 | . | 33*
O=C(CCN1C(=O)c2ccccc2C1=O)Nc1ccccc1C(=O)N1CCOCC1 | 3 | -2 | 4 | 3 | 0 | 2
CCN1/C(=C/C=C/c2oc3ccc(-c4ccccc4)cc3[n+]2CC)Oc2ccc(-c3ccccc3)cc21 | 3 | -31 | 22* | . | ? | 65
O=C(Nc1ccc(F)cc1)c1nn(-c2ccccc2)c(=O)cc1Cl | 53* | 63* | -11 | . | 0 | 5
SMILES | NPY-Y2 PAM-ag | NPY-Y1 PAM-ag | NPY Y1 blocker | NPY Y2 blocker | b-catenin transl | MT stabilizer
O=C(CSc1nnc(-c2ccccc2Cl)o1)Nc1ccccn1 | -4 | -3 | 5 | . | 0 | 5
COc1ccccc1NC(=O)CSc1nc(N)cc(N)n1 | 19 | -3 | 2 | 0 | 1 | 1
CCOC(=O)Nc1ccc(S(=O)(=O)N2CCC(C)CC2)cc1 | 9 | -9 | 1 | . | 3 | 18*
Cc1ccc(NC(=O)Cc2cc(C(=O)O)c3ccccc3n2)c(C)c1 | 80* | 78* | -16 | . | 2 | 3
Cn1c(-c2ccc3c(c2)OCO3)cnc1NCc1ccccc1Cl | -2 | -7 | 12 | . | 1 | 6
CC(C)(C)NCC(O)COc1cccc2c1C[C@H](O)[C@H](O)C2 (some centres undefined) | 102* | 118* | -10 | 2 | . | 4
O=C(/C=C/c1cccs1)Nc1ccc(Br)cn1 | -13 | -23 | 13 | 3 | 166* | 7
CCC(C)n1c(SCC(=O)Nc2cc(C)on2)nc2ccccc2c1=O (centres undefined) | -23 | 18 | 2 | 3 | -1 | 39*
CCOc1cc(S(=O)(=O)NCCc2cccc(C)c2)c(OCC)cc1-n1cnnn1 | -11 | -24 | -1 | 1 | 0 | 4
O=C(N/N=C/c1ccc(Cl)cc1Cl)Nc1ccccc1 | -1 | -35 | 14 | 14 | 10 | 19*
CCc1ccc(NC(=O)C(=O)NCCOc2ccccc2Cl)cc1 | 4 | -6 | 4 | . | 3 | 26*
Cc1ccc(C2c3c(-c4ccccc4O)n[nH]c3C(=O)N2Cc2ccncc2)cc1 (centres undefined) | -2 | 4 | 2 | 8 | -1 | 27*
Nc1nn(-c2ccccc2)nc1C(=O)OCc1ccccc1 | -22 | -32 | . | . | -1 | .
CCn1c(Cn2nnc(-c3ccccc3)n2)nnc1SCC(=O)Nc1ccc(C(C)=O)cc1 | 47* | 46* | -20 | -9 | -1 | 2
O=C(Cc1ccc(-n2cccc2)cc1)NCc1ccccc1Cl | -11 | -25 | 7 | 5 | 63* | 25*
Cc1ccccc1OCc1nnc2c3cnn(C)c3ncn12 | 18 | 3 | 9 | 3 | 0 | 4
COC(=O)c1cccc(NC(=O)CCCOc2cccc(C)c2)c1 | -23 | -65 | 16 | 12 | . | 1
Cc1nnsc1SCCNC(=O)c1ccc(F)cc1 | -5 | -48 | 0 | 0 | 2 | 1
c1ccc(CN2c3ccccc3-c3nc4ccccc4n3C2c2ccccn2)cc1 (centres undefined) | -9 | -17 | 37* | 19* | -4 | 2
CC(C)NC[C@H](O)COc1cccc2[nH]ccc12 | . | . | . | . | -2 | .
Cc1ccc(S(=O)(=O)N2CCCC2C(=O)OCc2ccco2)cc1 (centres undefined) | 7 | -18 | 0 | -1 | 1 | 3
C=CC[n+]1ccc(/C=C2\C=Cc3cc(C)ccc3N2CC)c2ccccc21 | 31* | 27 | 8 | . | 0 | 12
